{"source": "ChEMBL document CHEMBL4396917", "about": "“Synthesis and biological evaluation of novel benzylidene-succinimide derivatives as noncytotoxic antiangiogenic inhibitors with anticolorectal cancer activity in vivo” (Eur J Med Chem, 2019)", "key": {"[1]": {"tested_on": "HT-29", "assay": "Downregulation of VEGF mRNA expression in human HT-29 cells after 24 hrs by RT-qPCR assay", "format": "functional, cell-based", "method_in_brief": "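HT29 cells treated with 1, 5, 10 or 20 μM for 24 h; total RNA extracted with TRIzol; SYBR Green qPCR, 40 cycles of 5 s at 95°C and 60 s at 60°C in 20-μL reactions.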"}, "[2]": {"target": "Ribosomal protein S6 kinase beta-1 (Homo sapiens) (UniProt P23443)", "sequence (P23443 whole entry, looked up)": "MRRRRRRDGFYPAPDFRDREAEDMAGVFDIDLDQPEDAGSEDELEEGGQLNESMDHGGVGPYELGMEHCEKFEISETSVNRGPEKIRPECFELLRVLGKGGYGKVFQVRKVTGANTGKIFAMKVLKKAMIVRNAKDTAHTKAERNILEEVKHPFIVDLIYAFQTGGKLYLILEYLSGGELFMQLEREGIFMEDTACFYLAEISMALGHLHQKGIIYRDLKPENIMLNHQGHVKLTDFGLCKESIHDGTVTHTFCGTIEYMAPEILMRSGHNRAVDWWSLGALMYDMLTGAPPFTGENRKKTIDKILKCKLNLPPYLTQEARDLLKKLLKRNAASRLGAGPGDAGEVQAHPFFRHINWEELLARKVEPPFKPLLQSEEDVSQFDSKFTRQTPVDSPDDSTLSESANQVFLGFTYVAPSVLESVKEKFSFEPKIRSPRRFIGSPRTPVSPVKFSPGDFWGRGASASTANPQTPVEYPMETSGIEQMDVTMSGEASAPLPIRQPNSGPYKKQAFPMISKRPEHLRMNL", "assay": "Inhibition of P70S6K (unknown origin) at 10 uM using myelin basic protein as substrate in presence of [gamma-33P]-ATP by scintillation counting analysis relative to control", "method_in_brief": "(§1)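 Radiometric kinase panel run by a contract lab. Kinase (5–10 mU) in 25 mM Tris pH 7.5, 0.02 mM EGTA, 0.66 mg/mL myelin basic protein, magnesium acetate and [γ-33P]-ATP (about 500 cpm/pmol). Started with Mg-ATP mix, 40 min at room temperature, stopped with 3% phosphoric acid. Spotted on P30 filters, washed in 75 mM phosphoric acid and methanol, scintillation counted. Mean ± SD of three independent experiments.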"}, "[3]": {"tested_on": "HUVEC", "assay": "Antimigratory activity in HUVEC assessed as reduction in VEGF-induced cell migration at 1 to 2.5 uM by wound healing assay", "conditions": "Homo sapiens, TDE = time-dependent effect"}, "[4]": {"tested_on": "HT-29", "assay": "Downregulation of VEGF expression in human HT-29 cells after 24 hrs by immunoblot analysis", "format": "functional, cell-based"}, "[5]": {"tested_on": "HT-29", "assay": "Cytotoxicity against human HT-29 cells assessed as reduction in cell growth after 72 hrs by MTT assay", "format": "cell-based", "conditions": "HT-29, 72 h"}, "[6]": {"tested_on": "HT-29", "assay": "Antiangiogenic activity in human HT-29 cells assessed as decrease in secreted MMP9 activity at 1 to 20 uM after 24 hrs by gelatin zymography", "format": "functional, cell-based", "method_in_brief": "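HT29 cells treated 1, 5, 10 or 20 μM for 24 h; supernatant run non-reducing on 10% SDS-PAGE with 2% gelatin; SDS removed with 2% Triton X-100, gel incubated 48 h at 37°C in Tris pH 7.5/NaCl/CaCl2 buffer, Coomassie stained; clear MMP-2 and MMP-9 bands quantified by densitometry.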"}, "[7]": {"target": "Vascular endothelial growth factor receptor 2 (Homo sapiens) (UniProt P35968)", "sequence (P35968 whole entry)": "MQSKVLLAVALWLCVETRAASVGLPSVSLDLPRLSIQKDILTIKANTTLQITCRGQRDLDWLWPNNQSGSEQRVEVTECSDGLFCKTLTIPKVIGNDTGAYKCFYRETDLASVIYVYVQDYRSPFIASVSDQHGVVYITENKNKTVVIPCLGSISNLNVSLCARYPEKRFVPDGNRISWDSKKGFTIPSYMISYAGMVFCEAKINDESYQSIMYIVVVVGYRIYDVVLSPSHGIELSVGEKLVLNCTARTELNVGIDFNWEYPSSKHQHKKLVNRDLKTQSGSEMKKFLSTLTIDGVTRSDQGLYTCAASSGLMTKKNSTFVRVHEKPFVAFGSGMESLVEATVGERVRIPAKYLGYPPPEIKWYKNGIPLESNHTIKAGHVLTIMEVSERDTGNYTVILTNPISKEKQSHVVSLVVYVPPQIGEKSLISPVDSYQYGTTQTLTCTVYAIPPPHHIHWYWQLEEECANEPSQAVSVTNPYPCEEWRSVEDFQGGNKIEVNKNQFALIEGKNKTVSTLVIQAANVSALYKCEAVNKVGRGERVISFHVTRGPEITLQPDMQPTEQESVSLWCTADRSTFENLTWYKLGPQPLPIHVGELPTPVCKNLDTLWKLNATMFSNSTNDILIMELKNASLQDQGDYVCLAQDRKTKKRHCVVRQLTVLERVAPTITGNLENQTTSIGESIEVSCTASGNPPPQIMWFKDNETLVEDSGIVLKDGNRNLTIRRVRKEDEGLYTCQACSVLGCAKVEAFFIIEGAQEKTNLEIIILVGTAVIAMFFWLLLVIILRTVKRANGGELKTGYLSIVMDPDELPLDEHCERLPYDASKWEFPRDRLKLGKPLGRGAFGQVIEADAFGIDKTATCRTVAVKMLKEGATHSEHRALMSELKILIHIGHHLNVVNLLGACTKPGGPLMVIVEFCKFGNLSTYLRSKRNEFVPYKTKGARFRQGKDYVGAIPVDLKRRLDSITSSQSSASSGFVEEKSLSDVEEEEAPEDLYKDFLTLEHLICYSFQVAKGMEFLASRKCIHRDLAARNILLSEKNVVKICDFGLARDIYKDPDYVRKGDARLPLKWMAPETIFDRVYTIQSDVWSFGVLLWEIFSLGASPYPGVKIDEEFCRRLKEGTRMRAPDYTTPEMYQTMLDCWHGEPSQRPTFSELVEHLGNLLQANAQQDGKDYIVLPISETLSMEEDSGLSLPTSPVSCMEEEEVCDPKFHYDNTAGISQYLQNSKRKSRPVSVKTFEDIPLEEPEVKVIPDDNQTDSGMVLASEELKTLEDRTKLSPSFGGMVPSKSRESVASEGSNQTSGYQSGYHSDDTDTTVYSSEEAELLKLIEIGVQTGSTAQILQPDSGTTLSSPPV", "assay": "Inhibition of VEGFR2 (unknown origin) at 10 uM using myelin basic protein as substrate in presence of [gamma-33P]-ATP by scintillation counting analysis relative to control", "method_in_brief": "as §1"}, "[8]": {"tested_on": "HT-29", "assay": "Downregulation of HIF1-alpha expression in human HT-29 cells after 24 hrs by immunoblot analysis", "format": "functional, cell-based"}, "[9]": {"tested_on": "HUVEC", "assay": "Induction of apoptosis in VEGF-stimulated HUVEC assessed as necrotic cells at 10 uM after 24 hrs by Annexin V-FITC/propidium iodide staining based flow cytometric analysis (reference value: 12.1%)", "format": "cell-based", "conditions": "human", "method_in_brief": "(§2)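 HUVECs plated at 5×10^5 per well and treated 24 h with 1, 5, 10 or 20 μM. Detached and adherent cells were pooled, washed in ice-cold PBS and resuspended in fresh medium. 1×10^5 cells were stained with annexin-V-FITC in annexin-V buffer for 20 min in the dark, then PI (50 μg/mL) was added. Read-out by flow cytometry.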"}, "[10]": {"tested_on": "HUVEC", "assay": "Cytotoxicity against HUVEC at 1 to 5 uM measured after 48 hrs", "format": "cell-based", "conditions": "human"}, "[11]": {"tested_on": "Chorioallantoic membrane", "assay": "Antiangiogenic activity in Leghorn chicken fertilized egg chorioallantoic membrane assessed as impaired neovascularization with absence of vascular networks at 10 nM/egg measured after 48 hrs by CAM assay", "format": "functional, tissue-based", "conditions": "Gallus gallus", "method_in_brief": "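Fertile Leghorn eggs incubated at 37.8°C, 40% humidity; window opened on day 7; compound, sunitinib or 0.9% NaCl mixed with DMSO applied on filter paper onto CAM; 48 h incubation, methanol fixation, photography; nascent vessels counted.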"}, "[12]": {"tested_on": "HUVEC", "assay": "Antiangiogenic activity against VEGF-induced HUVEC assessed as inhibition of cell proliferation preincubated for 30 mins followed by VEGF addition measured after 24 hrs by MTT assay", "format": "functional, cell-based", "conditions": "Homo sapiens", "method_in_brief": "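HUVECs seeded 24 h, starved 16 h in M200 with 2% FBS, pretreated 30 min with compound at 0.1, 1, 10, 20 or 40 μM, then stimulated with VEGF (25 ng/mL) for 24 h; viability read by MTT; IC50 determined.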"}, "[13]": {"tested_on": "HUVEC", "assay": "Induction of apoptosis in VEGF-stimulated HUVEC assessed as early apoptotic cells at 20 uM after 24 hrs by Annexin V-FITC/propidium iodide staining based flow cytometric analysis (reference value: 7%)", "format": "cell-based", "conditions": "human", "method_in_brief": "as §2"}, "[14]": {"tested_on": "HUVEC", "assay": "Antimigratory activity in HUVEC assessed as reduction in VEGF-induced cell migration at 2.5 uM measured after 6 hrs by wound healing assay relative to control", "format": "functional", "conditions": "Homo sapiens", "method_in_brief": "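Confluent HUVECs starved 12 h in M200 with 2% FBS, scratched with pipette tip; fresh M200 with 25 ng/mL VEGF plus vehicle, 2.5 μM sunitinib or compound (1, 2.5 μM); wound imaged at 0, 6, 12 and 24 h by inverted microscopy.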"}, "[15]": {"tested_on": "HT-29", "assay": "Induction of apoptosis in human HT-29 cells assessed as necrotic cells at 5 uM after 48 hrs by Annexin V-FITC/propidium iodide staining based flow cytometric analysis (reference value: 1.3%)", "format": "cell-based", "conditions": "ht-29, 48 h"}, "[16]": {"tested_on": "HUVEC", "assay": "Inhibition of Akt/mTOR signalling in VEGF-induced HUVEC assessed as reduction in P70S6K phosphorylation at Thr389 residue pre-incubated for 1.5 hrs followed by VEGF stimulation and measured after 30 mins by Western blot analysis", "format": "cell-based", "conditions": "Homo sapiens", "method_in_brief": "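HUVECs were starved overnight, pretreated 1.5 h with 1, 5, 10 or 20 μM, then stimulated with VEGF (50 ng/mL) for 30 min. Lysates were equalized by Bradford assay, about 20 μg protein was resolved on gradient SDS-PAGE and immunoblotted with phospho-specific antibodies. Detection by HRP secondary antibodies and ECL.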"}, "[17]": {"tested_on": "HT-29", "assay": "Induction of apoptosis in human HT-29 cells assessed as late apoptotic cells at 5 uM after 24 hrs by Annexin V-FITC/propidium iodide staining based flow cytometric analysis (reference value: 12.3 to 13.4%)", "format": "cell-based", "conditions": "ht-29, 24 h"}, "[18]": {"tested_on": "HT-29", "assay": "Inhibition of Akt/mTOR signalling in human HT-29 cells assessed as reduction in STAT3 phosphorylation at Tyr705 residue incubated for 24 hrs by immunoblot analysis", "format": "cell-based", "method_in_brief": "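HT29 cells were exposed to the indicated concentrations for 24 h. Cell lysates were then immunoblotted for the phosphorylated proteins.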"}, "[19]": {"assay": "Induction of apoptosis in human HT-29 cells assessed as viable cells at 5 uM after 24 hrs by Annexin V-FITC/propidium iodide staining based flow cytometric analysis (reference value: 80.8 to 81.1%)", "format": "cell-based", "conditions": "read-out: Activity"}, "[20]": {"tested_on": "HUVEC", "assay": "Antiinvasive activity in HUVEC assessed as inhibition of VEGF-induced cell invasion after 6 hrs by crystal violet staining based transwell assay", "format": "functional", "conditions": "Homo sapiens", "method_in_brief": "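Transwell: 1×10⁴ HUVECs in serum-free M200 in top chamber with vehicle or compound; bottom chamber M200 with 10% FBS; 6 h at 37°C; cells on membrane underside fixed in 4% paraformaldehyde, stained 0.1% crystal violet, imaged and counted.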"}}, "note": "Activity calls are given as the source filed them. No cut-off for these calls is given here.", "data": [{"compound": "COc1ccc(NC(=O)c2cccc(/C=C3\\CC(=O)N(c4ccc(C)cc4)C3=O)c2)cc1", "values": [{"measurement": "inhibition", "setting": "[1]", "value": "inactive"}, {"measurement": "inhibition", "setting": "[2]", "value": "50 to 70", "unit": "%"}, {"measurement": "inhibition", "setting": "[3]", "value": "Tde"}, {"measurement": "inhibition", "setting": "[4]", "value": "Dose-dependent effect"}, {"measurement": "IC50", "setting": "[5]", "value": "> 100", "unit": "µM"}, {"measurement": "inhibition", "setting": "[6]", "value": "Active"}, {"measurement": "inhibition", "setting": "[7]", "value": 95.4, "unit": "%"}, {"measurement": "inhibition", "setting": "[8]", "value": "Dose-dependent effect"}, {"measurement": "Activity", "setting": "[9]", "value": 5.4, "unit": "%"}, {"measurement": "Activity", "setting": "[10]", "value": "Non-Toxic"}, {"measurement": "Activity", "setting": "[11]", "value": "Active"}, {"measurement": "IC50", "setting": "[12]", "value": 8.56, "unit": "µM"}, {"measurement": "Activity", "setting": "[13]", "value": 9.8, "unit": "%"}, {"measurement": "inhibition at 2.5 µM", "setting": "[14]", "value": 30, "unit": "%"}, {"measurement": "Activity", "setting": "[15]", "value": 1.1, "unit": "%"}, {"measurement": "inhibition", "setting": "[16]", "value": "Dose-dependent effect"}, {"measurement": "Activity", "setting": "[17]", "value": "15.9 to 18.4", "unit": "%"}, {"measurement": "inhibition", "setting": "[18]", "value": "Dose-dependent effect"}, {"measurement": "viability at 24 h, 5 µM", "setting": "[19]", "value": "75.8 to 77.9", "unit": "%"}, {"measurement": "inhibition", "setting": "[20]", "value": "Dose-dependent effect"}]}]}
